Measured values reported in ChEMBL document CHEMBL3400011, “Canthinone alkaloids are novel protein tyrosine phosphatase 1B inhibitors” (Bioorg Med Chem Lett, 2015).

Experiments:
Homo sapiens [1] = organism: Homo sapiens; test: Ratio of inhibition rate for PTP1B (unknown origin) at 75 uM to inhibition rate for SHP1 (unknown origin) at 100 uM
[2] = target: T1, Tyrosine-protein phosphatase non-receptor type 1 (Homo sapiens) (UniProt P18031); test: Inhibition of PTP1B (unknown origin) assessed as inhibition rate at 100 uM
T1 sequence (whole entry): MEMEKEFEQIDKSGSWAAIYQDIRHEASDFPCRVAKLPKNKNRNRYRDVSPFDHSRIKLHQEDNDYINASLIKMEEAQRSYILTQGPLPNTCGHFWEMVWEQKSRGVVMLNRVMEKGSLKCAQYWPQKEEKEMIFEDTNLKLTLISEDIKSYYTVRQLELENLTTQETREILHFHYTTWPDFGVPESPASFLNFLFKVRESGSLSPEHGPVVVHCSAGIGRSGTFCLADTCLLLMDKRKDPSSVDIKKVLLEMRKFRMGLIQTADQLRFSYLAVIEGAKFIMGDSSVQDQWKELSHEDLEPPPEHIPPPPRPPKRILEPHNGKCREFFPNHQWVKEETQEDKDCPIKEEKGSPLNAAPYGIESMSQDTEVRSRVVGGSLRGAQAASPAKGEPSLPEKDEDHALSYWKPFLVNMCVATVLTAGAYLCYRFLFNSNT
Procedure, shortened: (§1)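 PTP1B enzymatic assay with RK-682 as the positive control. For the single-point screen, compounds were tested at a final 100 µM. For dose–response, inhibition was measured over a range of compound concentrations, and IC50 was obtained by regression analysis.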

Homo sapiens [3] = organism: Homo sapiens; test: Ratio of inhibition rate for PTP1B (unknown origin) at 75 uM to inhibition rate for VHR (unknown origin) at 100 uM
[4] = target: T2, Tyrosine-protein phosphatase non-receptor type 11 (Homo sapiens) (UniProt Q06124); test: Inhibition of SHP2 (unknown origin) assessed as inhibition rate at 100 uM
T2 sequence (whole entry): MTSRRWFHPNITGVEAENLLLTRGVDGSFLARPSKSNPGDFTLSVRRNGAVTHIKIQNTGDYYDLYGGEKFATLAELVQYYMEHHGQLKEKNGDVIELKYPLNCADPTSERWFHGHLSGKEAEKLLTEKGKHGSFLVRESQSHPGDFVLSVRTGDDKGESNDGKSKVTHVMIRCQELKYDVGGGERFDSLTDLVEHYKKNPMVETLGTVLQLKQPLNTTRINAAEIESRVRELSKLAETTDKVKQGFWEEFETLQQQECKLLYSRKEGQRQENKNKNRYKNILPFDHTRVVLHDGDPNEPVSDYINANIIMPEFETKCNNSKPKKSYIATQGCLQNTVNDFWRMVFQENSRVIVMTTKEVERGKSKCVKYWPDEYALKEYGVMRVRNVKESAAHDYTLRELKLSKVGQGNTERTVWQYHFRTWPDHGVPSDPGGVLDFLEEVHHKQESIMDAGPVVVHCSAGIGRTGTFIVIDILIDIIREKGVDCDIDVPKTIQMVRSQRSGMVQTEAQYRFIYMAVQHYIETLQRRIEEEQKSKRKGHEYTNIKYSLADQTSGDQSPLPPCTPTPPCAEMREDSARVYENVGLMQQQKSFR

[5] = target: T3, Tyrosine-protein phosphatase non-receptor type 1 (Homo sapiens, UniProt P18031); test: Inhibition of PTP1B (unknown origin); procedure, shortened: as §1
T3 sequence (P18031 whole entry): T1 sequence (whole entry)

HepG2 = test: Induction of Akt phosphorylation in insulin-stimulated human HepG2 cells assessed as pAkt/Akt ratio at 50 uM after 5 mins by western blotting analysis relative to control; format: functional
Procedure, shortened: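 HepG2 cells were treated with compound at 50 µM, then stimulated with insulin. pAkt was assessed by western blotting at 0 and 5 min after insulin. DMSO served as the negative control and sodium orthovanadate (200 µM) as the positive control. Values are expressed relative to control.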

Homo sapiens [6] = organism: Homo sapiens; test: Ratio of inhibition rate for PTP1B (unknown origin) at 75 uM to inhibition rate for TCPTP (unknown origin) at 100 uM
Homo sapiens [7] = organism: Homo sapiens; test: Ratio of inhibition rate for PTP1B (unknown origin) at 75 uM to inhibition rate for SHP2 (unknown origin) at 100 uM
[8] = target: T4, Tyrosine-protein phosphatase non-receptor type 2 (Homo sapiens) (UniProt P17706); test: Inhibition of TCPTP (unknown origin) assessed as inhibition rate at 100 uM
T4 sequence (whole entry): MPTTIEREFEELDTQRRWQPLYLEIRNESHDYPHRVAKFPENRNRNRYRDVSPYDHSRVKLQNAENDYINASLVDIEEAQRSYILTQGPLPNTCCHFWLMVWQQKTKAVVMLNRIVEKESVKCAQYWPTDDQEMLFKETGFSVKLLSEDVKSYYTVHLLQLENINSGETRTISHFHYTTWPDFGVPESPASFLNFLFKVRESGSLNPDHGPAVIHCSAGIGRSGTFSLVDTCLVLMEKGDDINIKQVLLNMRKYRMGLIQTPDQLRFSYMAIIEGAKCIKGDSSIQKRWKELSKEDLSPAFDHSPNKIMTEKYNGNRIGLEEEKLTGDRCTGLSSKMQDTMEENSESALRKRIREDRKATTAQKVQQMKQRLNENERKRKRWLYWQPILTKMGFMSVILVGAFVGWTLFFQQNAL

[9] = target: T3, Tyrosine-protein phosphatase non-receptor type 1; test: Non-competitive inhibition of PTP1B (unknown origin) assessed as hydrolysis of para-nitrophenylphosphate by Lineweaver-Burk plot
Procedure, shortened: (§2)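 Kinetic study of PTP1B varying both compound and p-nitrophenylphosphate substrate concentrations. Mode was read from Lineweaver–Burk plots. Slopes from those plots were replotted against compound concentration (secondary plot), and Ki was calculated from that plot.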

[10] = target: Tyrosine-protein phosphatase non-receptor type 6 (Homo sapiens) (UniProt P29350); test: Inhibition of SHP1 (unknown origin) assessed as inhibition rate at 100 uM
[11] = target: Dual specificity protein phosphatase 3 (Homo sapiens) (UniProt P51452); test: Inhibition of VHR (unknown origin) assessed as inhibition rate at 100 uM
[12] = target: T4, Tyrosine-protein phosphatase non-receptor type 2 (Homo sapiens); test: Inhibition of TCPTP (unknown origin) assessed as inhibition rate at 75 uM
[13] = target: T2, Tyrosine-protein phosphatase non-receptor type 11 (Homo sapiens); test: Inhibition of SHP2 (unknown origin) assessed as inhibition rate at 75 uM
Homo sapiens [14] = organism: Homo sapiens; test: Ratio of inhibition rate for PTP1B (unknown origin) at 75 uM to inhibition rate for TCPTP (unknown origin) at 75 uM
[15] = target: T1, Tyrosine-protein phosphatase non-receptor type 1 (Homo sapiens); test: Inhibition of PTP1B (unknown origin) assessed as inhibition rate at 75 uM
Homo sapiens [16] = organism: Homo sapiens; test: Ratio of inhibition rate for PTP1B (unknown origin) at 75 uM to inhibition rate for SHP1 (unknown origin) at 75 uM
[17] = target: T3, Tyrosine-protein phosphatase non-receptor type 1; test: Competitive inhibition of PTP1B (unknown origin) assessed as hydrolysis of para-nitrophenylphosphate by Lineweaver-Burk plot; procedure, shortened: as §2
Homo sapiens [18] = organism: Homo sapiens; test: Ratio of inhibition rate for PTP1B (unknown origin) at 75 uM to inhibition rate for SHP2 (unknown origin) at 75 uM
[19] = target: Tyrosine-protein phosphatase non-receptor type 6 (Homo sapiens) (UniProt P29350); test: Inhibition of SHP1 (unknown origin) assessed as inhibition rate at 75 uM
Homo sapiens [20] = organism: Homo sapiens; test: Ratio of inhibition rate for PTP1B (unknown origin) at 75 uM to inhibition rate for VHR (unknown origin) at 75 uM
[21] = target: Dual specificity protein phosphatase 3 (Homo sapiens) (UniProt P51452); test: Inhibition of VHR (unknown origin) assessed as inhibition rate at 75 uM
[22] = target: T4, Tyrosine-protein phosphatase non-receptor type 2 (Homo sapiens); test: Inhibition of TCPTP (unknown origin) assessed as inhibition rate at 90 uM
[23] = target: T1, Tyrosine-protein phosphatase non-receptor type 1 (Homo sapiens); details: 90 uM
[24] = target: Dual specificity protein phosphatase 3 (Homo sapiens) (UniProt P51452); test: Inhibition of VHR (unknown origin) assessed as inhibition rate at 90 uM
[25] = target: T2, Tyrosine-protein phosphatase non-receptor type 11 (Homo sapiens); test: Inhibition of SHP2 (unknown origin) assessed as inhibition rate at 90 uM
[26] = target: Tyrosine-protein phosphatase non-receptor type 6 (Homo sapiens) (UniProt P29350); test: Inhibition of SHP1 (unknown origin) assessed as inhibition rate at 90 uM

Chain of Tyrosine-protein phosphatase non-receptor type 6 (Homo sapiens) (P29350 whole entry): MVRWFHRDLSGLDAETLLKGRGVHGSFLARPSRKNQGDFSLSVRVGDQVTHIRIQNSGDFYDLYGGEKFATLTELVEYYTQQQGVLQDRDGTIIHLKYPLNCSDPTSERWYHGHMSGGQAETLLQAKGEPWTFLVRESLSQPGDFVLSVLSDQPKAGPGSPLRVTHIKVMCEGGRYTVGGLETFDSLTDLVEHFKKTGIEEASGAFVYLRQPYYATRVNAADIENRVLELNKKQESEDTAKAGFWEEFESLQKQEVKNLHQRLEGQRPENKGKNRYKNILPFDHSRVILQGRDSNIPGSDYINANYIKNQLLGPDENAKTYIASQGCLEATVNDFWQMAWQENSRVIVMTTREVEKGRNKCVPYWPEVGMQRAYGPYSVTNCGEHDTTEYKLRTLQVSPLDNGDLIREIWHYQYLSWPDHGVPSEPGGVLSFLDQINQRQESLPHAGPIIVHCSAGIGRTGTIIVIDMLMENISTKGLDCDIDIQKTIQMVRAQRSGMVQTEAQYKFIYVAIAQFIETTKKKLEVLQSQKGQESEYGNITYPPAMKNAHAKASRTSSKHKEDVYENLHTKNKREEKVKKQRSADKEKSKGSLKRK
Chain of Dual specificity protein phosphatase 3 (Homo sapiens) (P51452 whole entry, looked up): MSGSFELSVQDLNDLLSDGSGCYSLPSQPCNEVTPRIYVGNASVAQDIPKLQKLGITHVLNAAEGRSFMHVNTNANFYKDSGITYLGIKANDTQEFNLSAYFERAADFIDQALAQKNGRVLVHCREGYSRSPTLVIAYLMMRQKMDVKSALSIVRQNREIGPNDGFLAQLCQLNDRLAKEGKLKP

COc1ccc2c3ccn(C)c4cc(=O)c(=O)n(c3-4)c2c1
Ratio (Homo sapiens [1]): 3.3
inhibition [2]: 93.8%
Ratio (Homo sapiens [3]): 1.5
inhibition [4]: 44.4%
IC50 [5]: 19.2 µM
pAkt/Akt ratio (HepG2): 1.8
Ratio (Homo sapiens [6]): 6.3
Ratio (Homo sapiens [7]): 2.1
inhibition [8]: 15%
Ki [9]: 12.9 µM
inhibition [10]: 28.7%
inhibition [11]: 61.4%

CCc1c2n(C)ccc3c-2n(c(=O)c1=O)c1ccccc31
Ratio (Homo sapiens [1]): 4.4
inhibition [2]: 91%
Ratio (Homo sapiens [3]): 4.6
inhibition [4]: 25%
IC50 [5]: 27.8 µM
pAkt/Akt ratio (HepG2): 1.2
Ratio (Homo sapiens [6]): 2.3
Ratio (Homo sapiens [7]): 3.6
inhibition [8]: 40%
Ki [9]: 20 µM
inhibition [10]: 20.6%
inhibition [11]: 19.7%

Cn1ccc2c3n(c(=O)c(=O)cc1-3)c1ccccc21
inhibition [12]: 29%
inhibition [13]: 16.3%
IC50 [5]: 19.8 µM
Ratio (Homo sapiens [14]): 3.2
inhibition [15]: 91.4%
Ratio (Homo sapiens [16]): 6.9
pAkt/Akt ratio (HepG2): 2.4
Ki [17]: 7.07 µM
Ratio (Homo sapiens [18]): 5.6
inhibition [19]: 13.2%
Ratio (Homo sapiens [20]): 4.4
inhibition [21]: 20.6%

CC(=O)Oc1cc2nccc3c4ccccc4n(c1=O)c23
IC50 [5]: 28.9 µM
pAkt/Akt ratio (HepG2): 2.1
inhibition [22]: 22.1%
inhibition [23]: 90.3%
inhibition [24]: 46%
Ki [9]: 18.4 µM
inhibition [25]: 23%
inhibition [26]: 30.2%
